The values below come from ChEMBL document CHEMBL4118075, “Thiophene/thiazole-benzene replacement on guanidine derivatives targeting α2-Adrenoceptors” (Eur J Med Chem, 2017).

Active and inactive are the calls of the source. The rule behind the calls is not given here.

Assay [1] has as its target T1, Adrenergic receptor alpha-2 (Homo sapiens, UniProt P08913+P18825+P18089).
T1 sequence (P08913 whole entry): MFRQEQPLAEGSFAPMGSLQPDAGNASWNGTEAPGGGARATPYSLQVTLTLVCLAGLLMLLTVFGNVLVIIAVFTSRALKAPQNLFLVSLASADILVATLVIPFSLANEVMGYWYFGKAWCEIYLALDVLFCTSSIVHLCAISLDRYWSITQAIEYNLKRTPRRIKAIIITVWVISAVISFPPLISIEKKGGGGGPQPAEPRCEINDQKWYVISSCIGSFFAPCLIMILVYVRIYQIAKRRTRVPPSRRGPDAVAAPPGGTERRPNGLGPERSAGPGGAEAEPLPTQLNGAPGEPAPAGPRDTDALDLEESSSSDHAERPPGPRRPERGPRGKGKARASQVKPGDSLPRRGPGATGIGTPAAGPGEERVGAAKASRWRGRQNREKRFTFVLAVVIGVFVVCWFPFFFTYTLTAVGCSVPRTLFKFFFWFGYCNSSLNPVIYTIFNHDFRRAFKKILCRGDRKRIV
T1 sequence (P18825 whole entry): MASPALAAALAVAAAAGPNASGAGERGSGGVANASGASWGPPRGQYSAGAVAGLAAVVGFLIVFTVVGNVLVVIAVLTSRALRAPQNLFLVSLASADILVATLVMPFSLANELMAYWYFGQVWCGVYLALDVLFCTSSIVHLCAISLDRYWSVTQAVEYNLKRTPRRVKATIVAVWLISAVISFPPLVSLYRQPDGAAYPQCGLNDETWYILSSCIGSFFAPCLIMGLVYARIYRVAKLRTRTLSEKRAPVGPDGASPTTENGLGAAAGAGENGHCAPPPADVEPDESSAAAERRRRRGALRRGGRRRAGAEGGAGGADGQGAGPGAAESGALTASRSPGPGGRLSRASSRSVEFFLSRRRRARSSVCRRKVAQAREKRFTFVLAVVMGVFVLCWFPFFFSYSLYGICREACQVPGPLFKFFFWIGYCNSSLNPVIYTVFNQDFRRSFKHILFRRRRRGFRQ
T1 sequence (P18089 whole entry): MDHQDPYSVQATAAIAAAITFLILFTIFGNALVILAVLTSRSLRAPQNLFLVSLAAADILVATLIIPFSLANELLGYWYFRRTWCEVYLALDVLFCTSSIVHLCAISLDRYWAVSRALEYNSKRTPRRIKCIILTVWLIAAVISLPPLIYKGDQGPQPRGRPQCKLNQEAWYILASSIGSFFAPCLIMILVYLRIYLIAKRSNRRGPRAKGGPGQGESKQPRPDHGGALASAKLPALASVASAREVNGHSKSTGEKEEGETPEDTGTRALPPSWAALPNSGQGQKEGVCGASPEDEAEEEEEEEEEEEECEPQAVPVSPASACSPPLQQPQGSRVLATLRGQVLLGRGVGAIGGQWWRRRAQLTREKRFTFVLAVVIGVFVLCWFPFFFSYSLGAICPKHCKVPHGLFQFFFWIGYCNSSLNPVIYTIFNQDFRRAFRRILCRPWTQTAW
Nature of the assay: Displacement of [3H]RX821002 from alpha2 adrenergic receptor in human brain prefrontal cortex membranes after 30 mins by microbeta liquid scintillation spectrometry. Also on record: species or system Membrane. The procedure, abridged:
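Competition binding on post-mortem human PFC P2 membranes in 50 mM Tris-HCl pH 7.5. [3H]RX821002 at 2 nM; competitor at 10 concentrations from 10⁻¹² to 10⁻³ M; 30 min at 25 °C. Vacuum filtration on GF/C, scintillation counting. Nonspecific binding defined with adrenaline 10⁻⁵ M. Ki from nonlinear regression with a one-site model.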
In general terms: In a radioligand displacement assay an active substance lowers the binding of a labelled ligand.

Assay [2] has as its target T2, Adrenergic receptor alpha-2 (Homo sapiens) (UniProt P08913+P18825+P18089). Nature of the assay: Agonist activity at alpha2 adrenergic receptor in human brain prefrontal cortex membranes assessed as stimulation of [35S]GTPgammaS binding at 10^-12 to 10^-3 M after 120 mins by microbeta liquid scintillation spectrometry. It is filed as functional. The conditions noted are these: Membrane. The procedure, abridged:
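GTPγS exchange in human prefrontal cortex P2 membranes (20 µg/well) with 0.5 nM [35S]GTPγS, in EGTA/MgCl₂/100 mM NaCl/GDP/Tris pH 7.4 buffer. Ten concentrations from 10⁻¹² to 10⁻³ M; 30 °C for 120 min with shaking. Filtered on GF/C and scintillation counted; nonspecific binding with 10 µM GTPγS. EC50 and Emax expressed as % over basal binding.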
In general terms: GTPγS resists hydrolysis and so accumulates on activated G proteins.

The target in assay [3] is T1, Adrenergic receptor alpha-2. The assay can be described thus: Activity at alpha2 adrenergic receptor in human brain prefrontal cortex membranes assessed as effect on UK14304-induced [35S]GTPgammaS binding by measuring UK14304 EC50 at 10^-5 M after 120 mins by microbeta liquid scintillation spectrometry (reference value: 0.4 +/- 0.01 uM). The assay is classed as functional, Membrane.

The target in assay [4] is T2, Adrenergic receptor alpha-2 (Homo sapiens). Nature of the assay: Activity at alpha2 adrenergic receptor in human brain prefrontal cortex membranes assessed as effect on UK14304-induced [35S]GTPgammaS binding at 10^-5 M after 120 mins by microbeta liquid scintillation spectrometry (reference value: 132 +/- 2%). It is filed as functional. The conditions noted are these: Membrane.

The target is the same in assay [5]. Nature of the assay: Agonist activity at alpha2 adrenergic receptor in human brain prefrontal cortex membranes assessed as stimulation of [35S]GTPgammaS binding at 10^-5 M after 120 mins in presence of antagonist RX821002 by microbeta liquid scintillation spectrometry. It is filed as functional. Conditions: Membrane.

Broadly, the Ki is the equilibrium dissociation constant of an inhibitor or competing ligand from its target. Lower therefore signals a stronger hold on the target. In assay [1], `CCOC(=O)c1c(NC(=N)N)sc2c1CCC2.Cl` came in with an inhibitory constant (Ki) of 30150 nM.

As usually defined, the EC50 is the concentration that produces a half-maximal response. Broadly, the Emax is the maximal effect, on the per cent scale that the assay sets. As to `Cl.N=C(N)Nc1nc2c(s1)CCCC2`, the inhibitory constant (Ki) in assay [1] was determined as 1205 nM. For the same compound, the outcome in assay [2] was inactive. Further, in assay [3], the EC50 stood at 11400 nM. Also, the Emax in assay [4] came to 105%.

On to `Cl.N=C(N)Nc1cc2c(s1)CCCC2`, for which, in assay [1], the Ki is listed as 31.3 nM. For the same compound, the result in assay [2] was inactive. Further, the concentration for a half-maximal effect (EC50) in assay [3] was determined as 800 nM. In assay [4], the Emax is 111%.

Compound `Cl.N#Cc1c(NC(=N)N)sc2c1CCC2` came in with an inhibition constant Ki in assay [1] of 2215 nM.

`COC(=O)c1sccc1NC(=N)N.Cl`: in assay [1], the inhibition constant Ki is on record as above 100000 nM.

For the compound `Cl.N#Cc1c(NC(=N)N)sc2c1CCCC2`, in assay [1], the inhibition constant Ki came out at 733 nM. In assay [2], the outcome was inactive. The EC50 in assay [3] stood at 6600 nM. The maximal effect (Emax) in assay [4] was found to be 128%.

In assay [1], `Cl.N=C(N)NCCc1cccs1` had an inhibition constant (Ki) of 751 nM. The EC50 in assay [3] is 1700 nM. Moreover, the maximum response (Emax) in assay [4] was 117%.

`Cl.N=C(N)Nc1cc2c(s1)CCC2` returned an inhibitory constant (Ki) in assay [1] of 87.9 nM. Besides, in assay [2], the outcome was inactive. Moreover, the EC50 in assay [3] turned out to be 500 nM. Further, in assay [4], the maximum response (Emax) amounted to 111%.

In assay [1], `Cl.N=C(N)Nc1cc2c(s1)CCCCC2` showed an inhibition constant (Ki) of 156 nM. In addition, the result in assay [2] was Active. Moreover, the result in assay [5] was inactive. Moreover, the EC50 in assay [3] stood at 10700 nM. For the same compound, the maximal response (Emax) in assay [4] amounted to 124%.

Take `CCOC(=O)c1c(C)csc1NC(=N)N.Cl`: the inhibition constant (Ki) in assay [1] stood at 66530 nM.

`COC(=O)c1ccsc1NC(=N)N.Cl` returned a Ki in assay [1] above 100000 nM.

`Cl.N=C(N)NCc1cccs1`: in assay [1], the Ki is reported as 3928 nM.

Compound `Cl.N=C(N)Nc1nc2c(s1)CCC2` had a Ki in assay [1] of 706 nM. For the same compound, in assay [2], the result was inactive. Besides, the half-maximal effective concentration (EC50) in assay [3] was found to be 1500 nM. The Emax in assay [4] was 126%.

In assay [1], `Cl.N#Cc1c(NC(=N)N)sc2c1CCCCC2` returned a Ki of 1198 nM.

In the case of `CCOC(=O)c1c(NC(=N)N)sc2c1CCCCC2.Cl`, the inhibition constant Ki in assay [1] is reported as above 100000 nM.

Take `Cl.N=C(N)Nc1ccsc1`: the Ki in assay [1] came out at 1968 nM.

Turning to `CCOC(=O)c1c(NC(=N)N)sc2c1CCCC2.Cl`, in assay [1], the Ki is listed as 9086 nM.
